The values below come from ChEMBL document CHEMBL2375239, “Improving the immunostimulatory potency of diethanolamine-containing lipid A mimics” (Bioorg Med Chem, 2013).

Active and inactive are the calls of the source. The rule behind the calls is not given here.

Common to all, as to format: cell-based
Holding throughout (conditions): THP-1

In assay [1] the target is T1, Toll-like receptor 4/MD-2 (Homo sapiens) (UniProt O00206+Q9Y6Y9). In words: Agonist activity at TLR4/MD-2 receptor complex in human THP1 cells assessed as IL-1beta release at 10^-3 uM after 24 hrs by ELISA. Summed up: (§1)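 Mimics reconstituted in 20% DMSO/PBS with brief sonication, fresh aliquot per experiment, final DMSO ≤0.5%. THP-1 cells differentiated 48 h with 25 ng/mL PMA, washed, serum-starved 3 h. Stimulated 24 h across 10⁻⁴–10 µM. Supernatant TNF-α, IL-6 or IL-1β read by ELISA (450 nm, 540 nm correction). Duplicates; mean of two experiments.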
Background: ELISA stands for enzyme-linked immunosorbent assay.

Assay [2] has as its target T1, Toll-like receptor 4/MD-2 (Homo sapiens). As to the kind of experiment: Agonist activity at TLR4/MD-2 receptor complex in human THP1 cells assessed as TNF-alpha release at 10^-3 uM after 24 hrs by ELISA. Summed up:
as §1

Assay [3] shares this target. In words: Agonist activity at TLR4/MD-2 receptor complex in human THP1 cells assessed as IL-1beta release at 10 uM after 24 hrs by ELISA. The gist of the method: as §1
Assay [4] shares this target. As to the kind of experiment: Agonist activity at TLR4/MD-2 receptor complex in human THP1 cells assessed as IL-6 release at 10 uM after 24 hrs by ELISA. The gist of the method:
as §1

For assay [5] the target is unchanged. In words: Agonist activity at TLR4/MD-2 receptor complex in human THP1 cells assessed as TNF-alpha release at 10 uM after 24 hrs by ELISA. Summed up: as §1
Assay [6] shares this target. In words: Agonist activity at TLR4/MD-2 receptor complex in human THP1 cells assessed as IL-1beta release at 0.1 uM to 1 uM after 24 hrs by ELISA. Summed up:
as §1

For assay [7] the target is unchanged. In words: Agonist activity at TLR4/MD-2 receptor complex in human THP1 cells assessed as IL-6 release at 0.1 uM to 1 uM after 24 hrs by ELISA. Summed up:
as §1

Assay [8] shares this target. As to the kind of experiment: Agonist activity at TLR4/MD-2 receptor complex in human THP1 cells assessed as TNF-alpha release at 0.1 uM to 1 uM after 24 hrs by ELISA. Summed up:
as §1

For assay [9] the target is unchanged. As to the kind of experiment: Agonist activity at TLR4/MD-2 receptor complex in human THP1 cells assessed as IL-1beta release at 0.001 uM after 24 hrs by ELISA in presence of lipid IVa in presence of 0.1 uM of lipid IVa. Summed up:
(§2)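 THP-1 cells plated at 0.5 × 10⁶ cells/well in RPMI with 25 ng/mL PMA for 48 h. Adherent cells washed with PBS, held in serum-free RPMI 3 h, then stimulated 24 h with agonist plus increasing lipid IVa (dissolved in DMSO). Supernatant TNF-α and IL-1β measured by ELISA, A450 corrected at 540 nm. Duplicates; mean of two separate experiments.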

The target is the same in assay [10]. As to the kind of experiment: Agonist activity at TLR4/MD-2 receptor complex in human THP1 cells assessed as TNF-alpha release at 0.001 uM after 24 hrs by ELISA in presence of 0.1 uM of lipid IVa. Summed up: as §2
For assay [11] the target is unchanged. As to the kind of experiment: Agonist activity at TLR4/MD-2 receptor complex in human THP1 cells assessed as IL-1beta release at 0.1 uM after 24 hrs by ELISA in presence of lipid IVa in presence of 0.1 uM of lipid IVa. Summed up:
as §2

For assay [12] the target is unchanged. As to the kind of experiment: Agonist activity at TLR4/MD-2 receptor complex in human THP1 cells assessed as TNF-alpha release at 0.1 uM after 24 hrs by ELISA in presence of 0.1 uM of lipid IVa. The gist of the method: as §2
For assay [13] the target is unchanged. In words: Agonist activity at TLR4/MD-2 receptor complex in human THP1 cells assessed as IL-1beta release at 0.1 uM after 24 hrs by ELISA in presence of lipid IVa in presence of 0.5 uM of lipid IVa. Summed up:
as §2

The target is the same in assay [14]. In words: Agonist activity at TLR4/MD-2 receptor complex in human THP1 cells assessed as TNF-alpha release at 0.1 uM after 24 hrs by ELISA in presence of 0.5 uM of lipid IVa. The gist of the method: as §2
The target is the same in assay [15]. In words: Agonist activity at TLR4/MD-2 receptor complex in human THP1 cells assessed as IL-1beta release at 10^-4 uM after 24 hrs by ELISA. The gist of the method:
as §1

`CCCCCCCCCCCCCC(=O)O[C@H](CCCCCCCCCCC)CC(=O)N[C@H]1[C@H](OCCN(CCO)C(=O)C[C@@H](CCCCCCCCCCC)OC(=O)CCCCCCCCCCCCC)O[C@H](CO)[C@@H](OP(=O)(O)O)[C@@H]1OC(=O)C[C@@H](CCCCCCCCCCC)OC(=O)CCCCCCCCCCCCC`: the result in assay [1], in assay [2], in assay [3], in assay [4], in [5] and in [6] was Active. Further, the outcome in [7] and in assay [8] was Active.

As for `CCCCCCCCCCCCCC(=O)O[C@H](CCCCCCCCCCC)CC(=O)N[C@H]1[C@H](OCCN(CCOP(=O)(O)O)C(=O)C[C@@H](CCCCCCCCCCC)OC(=O)CCCCCCCCCCCCC)O[C@H](CO)[C@@H](OP(=O)(O)O)[C@@H]1OC(=O)C[C@@H](CCCCCCCCCCC)OC(=O)CCCCCCCCCCCCC`, the outcome in assay [1], in assay [2], in assay [3], in assay [4], in assay [5] and in [6] was Active. Besides, the outcome in [7] and in assay [8] was Active.

Take `CCCCCCCCCCCCCC(=O)O[C@H](CCCCCCCCCCC)CC(=O)N[C@H]1[C@H](OCCN(CC(=O)O)C(=O)C[C@@H](CCCCCCCCCCC)OC(=O)CCCCCCCCCCCCC)O[C@H](CO)[C@@H](OP(=O)(O)O)[C@@H]1OC(=O)C[C@@H](CCCCCCCCCCC)OC(=O)CCCCCCCCCCCCC`: the result in assay [9], in [10], in assay [11], in [12], in [13] and in assay [15] was Active. For the same compound, the result in assay [1], in [2], in assay [3], in assay [4], in assay [5] and in assay [6] was Active. In addition, the outcome in [7] and in assay [8] was Active. For the same compound, in assay [14], the outcome was inactive.
